# ChEMBL document CHEMBL1148254, “Lead discovery of quinoxalinediones as an inhibitor of dipeptidyl peptidase-IV (DPP-IV) by high-throughput screening” (Bioorg Med Chem Lett, 2004)
# Molecular target: Dipeptidyl peptidase 4 (Rattus norvegicus) (UniProt P14740)
# Assay: Inhibitory activity against Dipeptidylpeptidase IV in rat
# Design: concentration or dose not given beside the values
# Conditions: concentration not given here
# Outline: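 Rat plasma was the enzyme source, incubated with Ala-Pro-AFC substrate (40) at room temperature, pH 7.8, for 1 h with or without test compound (20). Compounds were dissolved in DMSO, giving 5% DMSO in the assay mixture. Released AFC was read by fluorescence at 360 nm excitation and 485 nm emission, and a reference inhibitor was included.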
# Dipeptidyl peptidase 4 (Rattus norvegicus), sequence (P14740 whole entry, looked up): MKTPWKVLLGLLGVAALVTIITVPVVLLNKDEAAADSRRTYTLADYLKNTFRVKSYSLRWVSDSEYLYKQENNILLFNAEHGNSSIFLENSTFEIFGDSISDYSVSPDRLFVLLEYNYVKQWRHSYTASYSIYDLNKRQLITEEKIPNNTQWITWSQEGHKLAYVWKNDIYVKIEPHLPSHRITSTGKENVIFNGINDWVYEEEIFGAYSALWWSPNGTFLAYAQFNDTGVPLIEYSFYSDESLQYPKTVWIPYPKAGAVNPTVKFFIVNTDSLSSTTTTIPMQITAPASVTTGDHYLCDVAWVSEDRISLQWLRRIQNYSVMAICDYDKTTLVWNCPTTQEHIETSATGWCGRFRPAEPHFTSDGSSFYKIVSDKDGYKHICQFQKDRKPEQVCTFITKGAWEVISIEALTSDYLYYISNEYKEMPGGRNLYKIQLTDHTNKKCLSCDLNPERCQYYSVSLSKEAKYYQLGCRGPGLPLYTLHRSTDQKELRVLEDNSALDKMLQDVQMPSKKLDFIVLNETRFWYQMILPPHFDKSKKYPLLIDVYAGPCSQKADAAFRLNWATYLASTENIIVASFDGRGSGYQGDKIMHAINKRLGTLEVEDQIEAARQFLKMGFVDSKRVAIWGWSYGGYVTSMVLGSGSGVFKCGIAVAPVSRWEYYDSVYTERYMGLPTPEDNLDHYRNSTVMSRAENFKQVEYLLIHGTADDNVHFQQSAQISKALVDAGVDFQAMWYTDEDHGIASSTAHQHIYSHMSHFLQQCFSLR
row,inhibition,SMILES
1,5.1%,O=C(Nc1ccc(F)cc1F)Nn1c(=O)c(=O)[nH]c2cc([N+](=O)[O-])ccc21
2,41.5%,O=c1[nH]c2ccccc2n(NC(=S)NCc2ccccc2)c1=O
3,50%,O=c1[nH]c2cc(Cl)c(Cl)cc2n(NC(=S)Nc2ccccc2)c1=O
4,20.5%,Cc1ccc(S(=O)(=O)NC(=O)Nn2c(=O)c(=O)[nH]c3cc(Cl)ccc32)cc1
5,14.1%,O=C(Nn1c(=O)c(=O)[nH]c2ccccc21)NS(=O)(=O)c1ccccc1
6,57.2%,O=C(Nn1c(=O)c(=O)[nH]c2cc([N+](=O)[O-])ccc21)NS(=O)(=O)c1ccccc1
7,72.2%,O=C(NC(=O)c1ccccc1)Nn1c(=O)c(=O)[nH]c2cc([N+](=O)[O-])ccc21
8,13%,O=C(NC(=O)c1ccccc1)Nn1c(=O)c(=O)[nH]c2ccccc21
9,48%,Cc1ccc(S(=O)(=O)NC(=O)Nn2c(=O)c(=O)[nH]c3cc([N+](=O)[O-])ccc32)cc1
10,66.8%,O=C(Nn1c(=O)c(=O)[nH]c2cc([N+](=O)[O-])ccc21)NS(=O)(=O)c1ccc(Cl)cc1
11,10.4%,Cc1ccccc1S(=O)(=O)NC(=O)Nn1c(=O)c(=O)[nH]c2cc(Cl)c(Cl)cc21
12,1%,Cc1ccc(NC(=O)Nn2c(=O)c(=O)[nH]c3cc([N+](=O)[O-])ccc32)cc1
13,12.3%,Cc1ccccc1S(=O)(=O)NC(=O)Nn1c(=O)c(=O)[nH]c2ccccc21
14,20.5%,O=C(NC(=S)Nn1c(=O)c(=O)[nH]c2cc(Cl)c(Cl)cc21)c1ccccc1
15,3.6%,O=C(Nc1ccccc1)Nn1c(=O)c(=O)[nH]c2cc([N+](=O)[O-])ccc21
16,40.1%,CC/N=C(\S)Nn1c(=O)c(=O)[nH]c2ccccc21
17,26.4%,Cc1ccccc1S(=O)(=O)NC(=O)Nn1c(=O)c(=O)[nH]c2cc(Cl)ccc21
18,23.7%,O=C(Nn1c(=O)c(=O)[nH]c2cc(Cl)c(Cl)cc21)NS(=O)(=O)c1ccccc1
19,6.6%,O=C(Nc1cccc(Cl)c1)Nn1c(=O)c(=O)[nH]c2cc([N+](=O)[O-])ccc21
20,32.1%,O=c1[nH]c2ccccc2n(NC(=S)Nc2cccc(Cl)c2)c1=O
21,26.5%,O=c1[nH]c2ccccc2n(NC(=S)Nc2ccccc2)c1=O
22,79.1%,Cc1ccccc1S(=O)(=O)NC(=O)Nn1c(=O)c(=O)[nH]c2cc([N+](=O)[O-])ccc21
23,17.3%,O=C(Nn1c(=O)c(=O)[nH]c2cc(Cl)ccc21)NS(=O)(=O)c1ccccc1
24,12.3%,Cc1ccc(S(=O)(=O)NC(=O)Nn2c(=O)c(=O)[nH]c3ccccc32)cc1
25,21%,Cc1ccc(S(=O)(=O)NC(=O)Nn2c(=O)c(=O)[nH]c3cc(Cl)c(Cl)cc32)cc1
26,14.8%,O=C(NC(=O)c1ccccc1)Nn1c(=O)c(=O)[nH]c2cc(Cl)ccc21
